RGS4 block: human RGS4 inhibition; P49798; HEK293 M3R/RGS4 inducible, Fluo-4 calcium flux; active compounds read high; triggered by carbachol at its EC20; B-score at 10 µM; 310,000 compounds, 0.45% hits; AID 463165;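 active = B-score, a plate-corrected calcium signal, over three deviations above library mean, with baseline fluorescence within five deviations of library mean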;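 note: RGS4 expression induced by doxycycline in cells with stable M3 receptor; B-score is computed from the integrated fluorescence ratio over baseline after carbachol; higher B-score means a larger calcium signal and so more RGS4 inhibition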
Target sequence (P49798 whole entry, looked up): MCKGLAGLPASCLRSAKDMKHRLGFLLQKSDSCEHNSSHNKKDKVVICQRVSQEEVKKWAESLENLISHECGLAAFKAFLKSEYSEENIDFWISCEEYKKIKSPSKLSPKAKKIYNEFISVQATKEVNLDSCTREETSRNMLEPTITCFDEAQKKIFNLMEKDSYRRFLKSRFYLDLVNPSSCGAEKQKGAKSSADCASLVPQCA
RGS4 act: potentiators or activators of RGS4 | 310,000 compounds, 0.92% hits | B-score at 10 µM | AID 463111 | HEK293 M3R/inducible RGS4, carbachol calcium flux Fluo4; active compounds read low;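 active = B-score of the integrated calcium signal more than 4 SD below the library mean, with starting fluorescence not abnormally high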;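 note: negative B-score means reduced calcium response which marks RGS4 activation or potentiation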
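Material: Inducible-RGS4 HEK293 cells carrying M3 receptor; also added: carbachol at ECmax as muscarinic agonist stimulus; incubation: compound preincubation 20 min at room temperature before agonist; signal: Fluo4-AM (2 µM) calcium-flux fluorescence, kinetic read; measure: integrated calcium ratio converted to B score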
MrgX1 antagonist: antagonists of human MrgX1 receptor | Q96LB2 | 310,000 compounds, 1.3% hits | B-score at 10 µM | AID 588676 | MRGX1-HEK293 calcium flux, Fluo-4, BAM8-22 antagonism; active compounds read low;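 active = calcium-response B-score plate-corrected more than 3 library SD below zero, starting fluorescence within 5 deviations, no agonist response on first addition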;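 note: peak minus trough fluorescence over baseline after final BAM8-22 challenge near maximal dose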
Target sequence (Q96LB2 whole entry, looked up): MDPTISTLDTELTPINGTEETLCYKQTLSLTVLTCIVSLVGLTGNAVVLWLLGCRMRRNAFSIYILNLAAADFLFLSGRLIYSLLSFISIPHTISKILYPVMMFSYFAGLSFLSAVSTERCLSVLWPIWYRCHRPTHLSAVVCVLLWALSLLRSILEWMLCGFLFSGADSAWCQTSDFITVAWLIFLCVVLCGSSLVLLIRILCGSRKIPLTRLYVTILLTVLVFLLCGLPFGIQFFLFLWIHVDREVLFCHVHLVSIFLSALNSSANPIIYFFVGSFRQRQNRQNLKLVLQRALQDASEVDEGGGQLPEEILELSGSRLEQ
MrgX1 PAM: human MrgX1 positive allosteric modulation, primary screen. Q96LB2. MrgX1-HEK293, Fluo-4 calcium flux, FDSS; active compounds read high. B-score at 10 µM. 310,000 compounds, 0.63% hits;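 active = plate-corrected calcium response at least 3 library SD above typical, normal starting fluorescence, not activating the receptor alone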;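 note: compound read alongside a low EC10 to EC30 dose of BAM8-22 agonist; peak minus trough fluorescence over baseline measured at the second addition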
MrgX1 agonist: human MrgX1 receptor agonism, primary screen | 310,000 compounds, 0.44% hits | B-score at 10 µM | AID 588627 | Q96LB2 | MrgX1-HEK293 cells, Fluo-4 calcium fluorescence, agonist mode; active compounds read high;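 active = calcium response B-score plate-corrected fluorescence ratio at least 3 library SD, with starting fluorescence B-score inside 5 SD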
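System: HEK293 cells stably expressing human MrgX1 receptor; Dosing: test compound in the initial addition of three; Schedule: overnight plating, then 30 min 37 °C plus 30 min room-temperature dye loading; Detection: kinetic calcium dye fluorescence, Fluo-4 NW; Controls: per-plate positive and negative controls for Z′ factor.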
MrgX1 ant reconf: human MrgX1 receptor antagonism, re-confirmation screen; MrgX1-HEK293, BAM8-22 calcium flux, Fluo-4; active compounds read low; remaining BAM8-22 calcium response % of control (active compounds read low), % at 10 µM; 2,300 compounds, 19% hits; shares compounds with MrgX1 antagonist;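 active = remaining agonist calcium response no higher than 100% minus 3 SD of agonist-only control wells, with starting fluorescence near control levels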;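 note: agonist BAM8-22 given at a near maximal EC90 to ECmax level; peak minus minimum fluorescence divided by baseline after agonist addition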
HEK293 Ca flux: MrgX1 antagonist counter-screen hit in parental HEK293 cells; shares compounds with MrgX1 antagonist; Fluo-4 calcium fluorescence, FDSS; fluorescence ratio F(max-min)/F0 at 10 µM; 4,000 compounds, 2% hits; AID 624111;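 active = duplicate-averaged calcium fluorescence ratio at least three times the standard deviation of buffer wells, a nonspecific response in parental cells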
HEK293 Ca counter: MrgX1 allosteric activator counter-screen hit in parental HEK293 cells; shares compounds with MrgX1 antagonist; parental HEK293 calcium flux, Fluo-4 fluorescence ratio; active compounds read high; fluorescence ratio F(max-min)/F0 at 10 µM; 4,000 compounds, 0.4% hits;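 active = calcium fluorescence ratio, averaged over duplicates, at least 3 SD of the buffer-well ratio, meaning a nonspecific response in receptor-free cells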;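 note: untransfected parental HEK293 lacking MrgX1 used as counterscreen for MrgX1 allosteric activators; fluorescence change taken during the second addition on a kinetic imager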
HEK293 Ca cntr2: counter-screen for MrgX1 activators: effect in parental HEK293 cells; fluorescence ratio F(max-min)/F0 at 10 µM; AID 624115; shares compounds with MrgX1 antagonist; 4,000 compounds, 8.7% hits; Fluo-4 calcium fluorescence (FDSS); active compounds read high;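 active = calcium fluorescence ratio at least three times the spread of buffer wells, meaning a non-specific response in parental cells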
Hits are given with their value. Only some compounds are listed: those with a hit (about 3.5% of all), similar ones and a draw of the others.

Results for CCCCC1=CC2=C(c3ccco3)C(=O)C(C)(OC(=O)c3ccc(OC)cc3)C(=O)C2=CN1Cc1ccc(OC)cc1 (stereo not given) ?
RGS4 block: inactive; RGS4 act: inactive

Results for c1ccc(CNc2nc3ccccc3n2CCN2CCOCC2)nc1 ?
RGS4 block: inactive; RGS4 act: inactive; MrgX1 antagonist: -4.7; MrgX1 PAM: inactive; MrgX1 agonist: inactive; MrgX1 ant reconf: inactive; HEK293 Ca flux: inactive; HEK293 Ca counter: inactive; HEK293 Ca cntr2: inactive

How did Cn1c(=O)n(CCOc2ccc(Cl)cc2Cl)c2ccccc21 do in these assays?
RGS4 block: inactive; RGS4 act: inactive; MrgX1 antagonist: inactive; MrgX1 PAM: inactive; MrgX1 agonist: inactive

Results for Cc1nc2ccc3nc(NC(=O)c4ccc5c(c4)OCCO5)sc3c2s1 ?
RGS4 block: inactive; RGS4 act: inactive; MrgX1 antagonist: inactive; MrgX1 PAM: inactive; MrgX1 agonist: inactive

Results for CCc1ccc(OCC(=O)NNC(=S)NC(=O)C2CC2)c(Br)c1 ?
RGS4 block: inactive; RGS4 act: inactive; MrgX1 antagonist: inactive; MrgX1 PAM: inactive; MrgX1 agonist: inactive

Results for Nc1nnc(SCc2ccccc2Cl)s1 ?
RGS4 block: inactive; RGS4 act: inactive; MrgX1 antagonist: inactive; MrgX1 PAM: inactive; MrgX1 agonist: inactive

Results for O=C(Nc1cc(Cl)cc(Cl)c1)c1ccno1 ?
RGS4 block: inactive; RGS4 act: inactive; MrgX1 antagonist: -4.5; MrgX1 PAM: inactive; MrgX1 agonist: inactive; MrgX1 ant reconf: inactive; HEK293 Ca flux: inactive; HEK293 Ca counter: inactive; HEK293 Ca cntr2: inactive

What do the screens show for `C=CCn1c(CC(=O)OC)csc1=Nc1ccc(C(C)=O)cc1`?
RGS4 block: inactive; RGS4 act: inactive; MrgX1 antagonist: -5.2; MrgX1 PAM: inactive; MrgX1 agonist: inactive; MrgX1 ant reconf: inactive; HEK293 Ca flux: inactive; HEK293 Ca counter: inactive; HEK293 Ca cntr2: inactive

Results for CCOc1ccc(C(=O)NCCNC(=O)c2ccc(OCC)cc2)cc1 ?
RGS4 block: inactive; RGS4 act: inactive; MrgX1 antagonist: inactive; MrgX1 PAM: inactive; MrgX1 agonist: inactive

What do the screens show for `O=c1c(Cc2c(F)cccc2Cl)c(O)ccn1CCCN1CCOCC1`?
RGS4 block: inactive; RGS4 act: inactive; MrgX1 antagonist: inactive; MrgX1 PAM: inactive; MrgX1 agonist: inactive

How did CCOC(=O)Cc1csc(SC(C)C(=O)NC2CCCCC2C)n1 (stereo not given) do in these assays?
RGS4 block: inactive; RGS4 act: inactive; MrgX1 antagonist: -5.3; MrgX1 PAM: inactive; MrgX1 agonist: inactive; MrgX1 ant reconf: 85%; HEK293 Ca flux: inactive; HEK293 Ca counter: inactive; HEK293 Ca cntr2: inactive

How did O=C(Nc1ccc(OCc2ccccc2)cc1)c1ccccc1 do in these assays?
RGS4 block: inactive; RGS4 act: inactive; MrgX1 antagonist: -9; MrgX1 PAM: inactive; MrgX1 agonist: inactive; MrgX1 ant reconf: inactive; HEK293 Ca flux: inactive; HEK293 Ca counter: inactive; HEK293 Ca cntr2: inactive

Results for CCN(CC(=O)Nc1ccc(NC(C)=O)cc1)C(=O)c1ccc2ccccc2c1 ?
RGS4 block: inactive; RGS4 act: inactive; MrgX1 antagonist: -5.1; MrgX1 PAM: inactive; MrgX1 agonist: inactive; MrgX1 ant reconf: inactive; HEK293 Ca flux: inactive; HEK293 Ca counter: inactive; HEK293 Ca cntr2: inactive

Results for COc1ccccc1NC(=S)NCCc1c[nH]c2ccccc12 ?
RGS4 block: inactive; RGS4 act: inactive; MrgX1 antagonist: -5.6; MrgX1 PAM: inactive; MrgX1 agonist: inactive; MrgX1 ant reconf: inactive; HEK293 Ca flux: inactive; HEK293 Ca counter: inactive; HEK293 Ca cntr2: inactive

What do the screens show for `Cc1cccc(NC(=O)C(C)SCc2nc3sc4c(c3c(=O)[nH]2)CCCC4)n1` (stereo not given)?
RGS4 block: inactive; RGS4 act: inactive; MrgX1 antagonist: inactive; MrgX1 PAM: inactive; MrgX1 agonist: inactive

Results for CCOC(=O)C1=C(C)Nc2nc(C)nn2C1c1ccc(OC)c(OC)c1 (stereo not given) ?
RGS4 block: inactive; RGS4 act: inactive; MrgX1 antagonist: -6.7; MrgX1 PAM: inactive; MrgX1 agonist: inactive; MrgX1 ant reconf: inactive; HEK293 Ca flux: inactive; HEK293 Ca counter: inactive; HEK293 Ca cntr2: inactive

Results for Cn1c(CNC(=O)CCNC(=O)c2cccc(Br)c2)cc(=O)n(C)c1=O ?
RGS4 block: inactive; RGS4 act: inactive; MrgX1 antagonist: inactive; MrgX1 PAM: inactive; MrgX1 agonist: inactive

How did Cc1ccc(NC(=O)c2noc(C(C)C)c2[N+](=O)[O-])cc1 do in these assays?
RGS4 block: inactive; RGS4 act: inactive; MrgX1 antagonist: inactive; MrgX1 PAM: inactive; MrgX1 agonist: inactive

How did O=C(NNC(=O)c1csc(N2CCOCC2)n1)c1cccnc1 do in these assays?
RGS4 block: inactive; RGS4 act: inactive; MrgX1 antagonist: inactive; MrgX1 PAM: inactive; MrgX1 agonist: inactive

What do the screens show for `Cc1sc2nc(SCC(=O)N3CCOCC3)[nH]c(=O)c2c1-c1ccccc1`?
RGS4 block: inactive; RGS4 act: inactive; MrgX1 antagonist: -5.1; MrgX1 PAM: inactive; MrgX1 agonist: inactive; MrgX1 ant reconf: inactive; HEK293 Ca flux: inactive; HEK293 Ca counter: inactive; HEK293 Ca cntr2: inactive

Results for S=C(Nc1cccnc1)N1CCN(c2ccccc2Cl)CC1 ?
RGS4 block: inactive; RGS4 act: inactive; MrgX1 antagonist: inactive; MrgX1 PAM: inactive; MrgX1 agonist: inactive

Results for CC(=O)Nc1ccc(NC(=O)CCc2nc3sc4c(c3c(=O)[nH]2)CCCC4)cc1 ?
RGS4 block: inactive; RGS4 act: inactive; MrgX1 antagonist: -4.56; MrgX1 PAM: inactive; MrgX1 agonist: inactive; MrgX1 ant reconf: inactive; HEK293 Ca flux: inactive; HEK293 Ca counter: inactive; HEK293 Ca cntr2: inactive

How did CCn1c2ccccc2c2c3ncc4cccn4c3ccc21 do in these assays?
RGS4 block: inactive; RGS4 act: inactive; MrgX1 antagonist: -5.8; MrgX1 PAM: inactive; MrgX1 agonist: inactive; MrgX1 ant reconf: 78%; HEK293 Ca flux: inactive; HEK293 Ca counter: inactive; HEK293 Ca cntr2: inactive

Results for CCOc1ccc(N2CC(C(=O)N3CCN(c4ccccn4)CC3)CC2=O)cc1 (stereo not given) ?
RGS4 block: inactive; RGS4 act: inactive; MrgX1 antagonist: -6.7; MrgX1 PAM: inactive; MrgX1 agonist: inactive; MrgX1 ant reconf: inactive; HEK293 Ca flux: inactive; HEK293 Ca counter: inactive; HEK293 Ca cntr2: inactive

Source: PubChem BioAssay (Johns Hopkins Ion Channel Center)
